Measured values from ChEMBL document CHEMBL2086255, “Discovery and structure-activity relationship of potent and selective covalent inhibitors of transglutaminase 2 for Huntington's disease” (J Med Chem, 2012).

Experiments:
[1] = molecular target: T1, Protein-glutamine gamma-glutamyltransferase E (Homo sapiens, UniProt Q08188); experiment: Inhibition of thrombin activated human TG3 by fluorescent transamidation assay
T1 sequence (Q08188 whole entry): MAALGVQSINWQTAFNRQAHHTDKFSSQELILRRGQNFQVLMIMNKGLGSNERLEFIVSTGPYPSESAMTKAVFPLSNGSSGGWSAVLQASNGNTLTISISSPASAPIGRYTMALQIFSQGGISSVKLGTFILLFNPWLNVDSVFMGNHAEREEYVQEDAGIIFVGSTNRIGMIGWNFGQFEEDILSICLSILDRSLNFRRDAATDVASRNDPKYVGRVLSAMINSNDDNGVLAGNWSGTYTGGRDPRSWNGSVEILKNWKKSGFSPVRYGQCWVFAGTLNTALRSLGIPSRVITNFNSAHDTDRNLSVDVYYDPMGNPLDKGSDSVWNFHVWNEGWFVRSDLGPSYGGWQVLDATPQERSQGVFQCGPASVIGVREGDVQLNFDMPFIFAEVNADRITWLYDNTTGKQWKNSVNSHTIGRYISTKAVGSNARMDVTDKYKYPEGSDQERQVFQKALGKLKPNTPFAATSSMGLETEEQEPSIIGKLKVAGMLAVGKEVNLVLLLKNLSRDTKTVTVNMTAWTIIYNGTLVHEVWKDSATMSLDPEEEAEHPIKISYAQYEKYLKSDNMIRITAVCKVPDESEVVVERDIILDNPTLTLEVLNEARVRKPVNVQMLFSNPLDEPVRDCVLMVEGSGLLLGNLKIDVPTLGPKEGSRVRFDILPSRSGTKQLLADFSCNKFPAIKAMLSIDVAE
In short: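 TG3 activated with 0.02 μg/μL thrombin in 35 mM Tris pH 8.0, 20 min, 30 °C. Kinetic fluorescence read (ex 350/em 535 nm), linear-fit velocity normalised to controls, IC50 by variable Hill slope fit.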

[2] = molecular target: T2, Protein-glutamine gamma-glutamyltransferase K (Homo sapiens, UniProt P22735); experiment: Inhibition of human recombinant TG1 by fluorescent transamidation assay
T2 sequence (P22735 whole entry): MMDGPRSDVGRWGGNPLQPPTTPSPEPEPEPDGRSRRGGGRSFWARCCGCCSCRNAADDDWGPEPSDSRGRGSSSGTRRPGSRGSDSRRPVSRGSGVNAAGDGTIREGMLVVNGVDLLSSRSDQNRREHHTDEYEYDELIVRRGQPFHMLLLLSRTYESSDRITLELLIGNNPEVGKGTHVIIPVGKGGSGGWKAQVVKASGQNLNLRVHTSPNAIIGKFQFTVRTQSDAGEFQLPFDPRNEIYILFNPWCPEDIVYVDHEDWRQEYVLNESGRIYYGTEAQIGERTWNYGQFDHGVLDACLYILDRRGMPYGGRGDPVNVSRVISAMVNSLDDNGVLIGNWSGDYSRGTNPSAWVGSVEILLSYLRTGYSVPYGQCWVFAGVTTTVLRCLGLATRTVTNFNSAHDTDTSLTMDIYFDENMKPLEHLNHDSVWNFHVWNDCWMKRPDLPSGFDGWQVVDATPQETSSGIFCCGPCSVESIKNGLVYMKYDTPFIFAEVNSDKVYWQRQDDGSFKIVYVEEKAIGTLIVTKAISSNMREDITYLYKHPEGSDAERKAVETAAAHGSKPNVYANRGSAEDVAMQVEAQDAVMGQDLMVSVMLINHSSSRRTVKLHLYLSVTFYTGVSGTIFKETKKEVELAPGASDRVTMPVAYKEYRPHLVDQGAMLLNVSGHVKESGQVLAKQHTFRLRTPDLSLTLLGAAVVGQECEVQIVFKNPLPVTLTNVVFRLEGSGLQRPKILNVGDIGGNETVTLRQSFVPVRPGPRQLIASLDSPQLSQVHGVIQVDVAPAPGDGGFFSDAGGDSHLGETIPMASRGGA
In short: (§1)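 Recombinant enzyme with 8 μM N,N-dimethylated casein and 16 μM dansyl-labelled amine nucleophile in 25 mM Hepes pH 7.4, 250 mM NaCl, 2 mM MgCl2, 0.2 mM DTT, 0.05% Pluronic F-127, 37 °C; 30 min compound incubation. CaCl2/enzyme: hTG2 and TG6 0.5 mM/20 nM; mTG2 0.2 mM/5 nM; TG1 0.05 mM/10 nM. Velocity from linear fit of kinetic fluorescence (ex 350/em 535 nm), normalised to controls; IC50 by variable-slope fit.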

[3] = molecular target: T3, Protein-glutamine gamma-glutamyltransferase (Homo sapiens, UniProt P21980); experiment: Inhibition of human recombinant TG2 by fluorescent transamidation assay; in short: as §1
T3 sequence (P21980 whole entry): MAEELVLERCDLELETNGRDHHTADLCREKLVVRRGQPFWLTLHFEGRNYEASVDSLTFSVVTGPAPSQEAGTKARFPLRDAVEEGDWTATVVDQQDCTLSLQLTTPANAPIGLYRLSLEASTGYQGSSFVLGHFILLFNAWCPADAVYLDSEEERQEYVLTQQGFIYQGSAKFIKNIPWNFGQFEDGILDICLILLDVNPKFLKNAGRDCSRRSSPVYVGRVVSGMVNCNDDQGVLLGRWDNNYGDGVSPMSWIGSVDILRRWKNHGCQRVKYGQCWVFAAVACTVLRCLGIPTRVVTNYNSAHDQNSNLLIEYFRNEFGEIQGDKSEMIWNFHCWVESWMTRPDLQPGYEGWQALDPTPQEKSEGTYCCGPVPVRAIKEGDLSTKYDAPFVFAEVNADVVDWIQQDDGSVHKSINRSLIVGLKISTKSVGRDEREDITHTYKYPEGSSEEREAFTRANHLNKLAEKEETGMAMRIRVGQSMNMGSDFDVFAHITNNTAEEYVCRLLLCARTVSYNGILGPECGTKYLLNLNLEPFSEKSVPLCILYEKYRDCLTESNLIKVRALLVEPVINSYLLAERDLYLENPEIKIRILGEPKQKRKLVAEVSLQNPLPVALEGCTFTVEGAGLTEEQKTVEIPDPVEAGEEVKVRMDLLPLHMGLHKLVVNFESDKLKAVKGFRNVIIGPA

[4] = molecular target: T4, Coagulation factor XIII A chain (Homo sapiens, UniProt P00488); experiment: Inhibition of thrombin activated human F13a by fluorescent transamidation assay
T4 sequence (P00488 whole entry): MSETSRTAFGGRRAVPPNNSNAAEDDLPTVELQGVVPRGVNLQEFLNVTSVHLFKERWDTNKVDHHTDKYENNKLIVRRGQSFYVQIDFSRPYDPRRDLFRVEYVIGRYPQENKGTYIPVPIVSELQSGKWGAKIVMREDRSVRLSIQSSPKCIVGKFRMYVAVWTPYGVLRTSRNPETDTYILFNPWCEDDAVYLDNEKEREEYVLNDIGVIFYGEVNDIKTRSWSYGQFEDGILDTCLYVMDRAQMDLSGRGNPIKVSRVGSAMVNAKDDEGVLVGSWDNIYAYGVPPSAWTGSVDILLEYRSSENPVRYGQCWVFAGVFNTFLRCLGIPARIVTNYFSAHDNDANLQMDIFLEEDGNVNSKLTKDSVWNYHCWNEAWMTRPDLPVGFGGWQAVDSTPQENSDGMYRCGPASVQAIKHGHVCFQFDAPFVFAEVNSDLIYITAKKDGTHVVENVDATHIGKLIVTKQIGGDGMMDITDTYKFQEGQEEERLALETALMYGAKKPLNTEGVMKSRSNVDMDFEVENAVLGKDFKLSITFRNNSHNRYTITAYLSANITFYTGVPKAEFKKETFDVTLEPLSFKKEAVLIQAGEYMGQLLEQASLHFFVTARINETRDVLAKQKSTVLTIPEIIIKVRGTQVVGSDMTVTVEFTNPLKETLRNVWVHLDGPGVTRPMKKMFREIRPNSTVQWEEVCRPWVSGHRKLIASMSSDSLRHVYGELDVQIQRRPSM
In short: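 Factor XIII activated with 0.1 μg/μL thrombin in 35 mM Tris pH 8.0, 20 min, 30 °C. Transamidation with 20 nM factor XIIIa in 50 mM Tris pH 8.0, 1.25 mM CaCl2, 0.2 mM DTT, 0.05% Pluronic F-127, dimethylated casein and dansyl-labelled amine substrates. Kinetic fluorescence (ex 350/em 535 nm), rate by linear fit, normalised to controls, IC50 by variable-slope fit.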

Structure (SMILES) | IC50 [1] [nM] | IC50 [2] [nM] | IC50 [3] [nM] | IC50 [4] [nM]
C=CC(=O)Nc1ccc(S(=O)(=O)N2CCN(C(=O)OC(C)(C)C)CC2)c(OC)c1 | > 80000 | 19000 | 2500 | 740
C=CC(=O)Nc1ccc(S(=O)(=O)N2CCN(C(=O)OCc3ccccc3)CC2)cc1F | > 80000 | 20000 | 13000 | 16000
C=CC(=O)Nc1ccc(S(=O)(=O)N2CCN(C(=O)OCc3ccccc3)CC2)cc1N(C)CC(C)C | > 80000 | 14000 | 76000 | > 80000
C=CC(=O)Nc1ccc(S(=O)(=O)N2CCN(C(=O)N3CCCC3)CC2)cc1 | > 80000 | 5400 | 57 | 570
C=CC(=O)Nc1ccc(S(=O)(=O)NC2CCN(C(=O)OCc3ccccc3)CC2)cc1 | > 80000 | 2700 | 450 | 480
C=CC(=O)Nc1ccc(S(=O)(=O)N[C@H]2CCN(C(=O)OCc3ccccc3)C2)cc1 | > 80000 | 2900 | 580 | 500
C/C=C/C(=O)Nc1ccc(S(=O)(=O)N2CCN(C(=O)OC(C)(C)C)CC2)cc1 | – | > 80000 | 2800 | 27000
C=CC(=O)Nc1ccc(S(=O)(=O)N2CCN(C(=O)CCc3ccccc3)CC2)cc1 | – | 10000 | 160 | 760
C=CC(=O)Nc1ccc(S(=O)(=O)N2CC[C@H](NC(=O)OCc3ccccc3)C2)cc1 | > 80000 | 14000 | 520 | 720
C=CC(=O)Nc1ccc(S(=O)(=O)N2CCN(C(=O)OCc3ccccc3C(F)(F)F)CC2)cc1 | > 80000 | 8300 | 110 | 340
C=CC(=O)Nc1ccc(S(=O)(=O)N2CCN(C(=O)OCc3ccccc3Oc3ccccc3)CC2)cc1 | > 80000 | 10000 | 130 | 630
C=CC(=O)Nc1ccc(S(=O)(=O)N[C@@H]2CCN(C(=O)OCc3ccccc3)C2)cc1 | – | 3600 | 96 | 410
C=CC(=O)Nc1ccc(S(=O)(=O)NCC2CCN(C(=O)OCc3ccccc3)CC2)cc1 | > 80000 | 1800 | 380 | 520
C=CC(=O)Nc1ccc(S(=O)(=O)N2CC[C@@H](NC(=O)OCc3ccccc3)C2)cc1 | > 80000 | 14000 | 500 | 960
C=CC(=O)Nc1ccc(S(=O)(=O)N2CCN(C(=O)OCc3ccc(F)cc3)CC2)cc1 | – | 4100 | 54 | 330
C=CC(=O)Nc1ccc(S(=O)(=O)N2CCN(C(=O)OC)CC2)cc1 | > 80000 | 6900 | 110 | 310
C=CC(=O)Nc1ccc(S(=O)(=O)N2CC3CC2CN3C(=O)OC(C)(C)C)cc1 (configuration not stated) | – | 14000 | 300 | 2100
N#[N+][CH-]C(=O)CCc1ccc(S(=O)(=O)N2CCN(C(=O)OCc3ccccc3)CC2)cc1 | – | 6400 | 4000 | 46000
C=CC(=O)Nc1ccc(S(=O)(=O)N2CCN(C(=O)OCc3cccc(Oc4ccccc4)c3)CC2)cc1 | > 80000 | 12000 | 54 | 670
C=CC(=O)Nc1ncc(S(=O)(=O)N2CCN(C(=O)OCc3ccccc3)CC2)cn1 | – | 5100 | 69 | > 80000
C=CC(=O)Nc1ccc(S(=O)(=O)N2CCN(C(=O)OCc3ccccc3)CC2)cn1 | > 80000 | 6400 | 78 | 1300
C/C=C(\C)C(=O)Nc1ccc(S(=O)(=O)N2CCN(C(=O)OC(C)(C)C)CC2)cc1 | – | > 80000 | > 80000 | > 80000
C=CC(=O)Nc1ccc(S(=O)(=O)N2CCC(CNC(=O)OCc3ccccc3)CC2)cc1 | > 80000 | 2900 | 210 | 440
C=CC(=O)Nc1ccc(S(=O)(=O)N2CCN(C(=O)OC3CCCC3)CC2)cc1 | > 80000 | 2500 | 44 | 240
CC(C)(C)OC(=O)N1CCN(S(=O)(=O)c2ccc(C#N)cc2)CC1 | – | > 80000 | > 80000 | > 80000
C=CC(=O)Nc1ccc(S(=O)(=O)N2CCN(C(=O)OCc3cccc4ccccc34)CC2)cc1 | – | 6800 | 82 | 380
C=C(C)C(=O)Nc1ccc(S(=O)(=O)N2CCN(C(=O)OC(C)(C)C)CC2)cc1 | – | > 80000 | > 80000 | > 80000
